Test results: ChEMBL document CHEMBL5647683 (Oncogene, 2008)
Activity calls are given as the source filed them. The rule behind the calls is not given here.

Experiments:
FaDu = assay: Antitumor activity against human FaDu cells xenografted athymic NMRI-nu/nu female mouse as reduction in tumor volume at 20 mg/kg, po administered daily for 25 days relative to control; type: functional; settings: time 25 day
Procedure, shortened: (§1)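 Female athymic NMRI-nu/nu mice (5–6 weeks, 21–31 g) given 1–5×10⁶ cells into the right flank; MDA-MB-453 tumors started from fresh 2×2×2 mm fragments. At 40–130 mm³, tumors were randomized to weight-based daily oral gavage (10 ml/kg; 1.8% HP-β-CD, 5% acetic acid (10%), 0.5% Natrosol) or vehicle. Caliper measurement 3×/week, volume π/6×L×W². Expressed as cumulative treated/control volume ratio; one-way ANOVA with Dunnett's test.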

A-431 = assay: In vivo inhibition of EGFR in human A-431 cells xenografted athymic NMRI-nu/nu female mouse as reduction in AKT phosphorylation at 20 mg/kg, po administered daily for 25 days by immunohistochemical staining; type: functional, organism-based; settings: time 25.0 day
Procedure, shortened: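 A431 flank xenografts in female NMRI-nu/nu mice dosed daily by oral gavage in HP-β-CD/acetic acid/Natrosol vehicle. Tumors collected 6 h after the last dose. Sections immunostained for phospho-EGFR and phospho-AKT.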

[1] = Cmax in human HT-29 cells xenografted athymic NMRI-nu/nu female mouse at 20 mg/kg, po administered daily for 25 days by LC-MS-MS method; type: ADME, organism-based; settings: in vivo, time 25 day
MDA-MB-453 = assay: Antitumor activity against human MDA-MB-453 cells xenografted athymic NMRI-nu/nu female mouse as reduction in tumor volume at 20 mg/kg, po administered daily for 25 days relative to control; type: functional; settings: time 25 day; procedure, shortened: as §1
[2] = target: Serine/threonine-protein kinase Nek6 (Homo sapiens) (UniProt Q9HC98); assay: Inhibition of NEK6 (unknown origin) assessed as remaining activity relative to control; values are per cent of control
Sequence of Serine/threonine-protein kinase Nek6 (Homo sapiens) (Q9HC98 whole entry): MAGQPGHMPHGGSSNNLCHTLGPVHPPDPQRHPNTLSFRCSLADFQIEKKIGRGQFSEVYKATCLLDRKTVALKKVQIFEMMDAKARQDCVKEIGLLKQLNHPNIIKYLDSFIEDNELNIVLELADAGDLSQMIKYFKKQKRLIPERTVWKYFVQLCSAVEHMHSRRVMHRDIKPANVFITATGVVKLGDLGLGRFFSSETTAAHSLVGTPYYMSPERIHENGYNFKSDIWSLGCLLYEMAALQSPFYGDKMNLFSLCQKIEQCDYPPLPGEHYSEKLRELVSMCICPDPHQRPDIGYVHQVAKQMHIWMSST

Mus musculus [3] = assay: Antitumor activity against EGFR L858R/T790M mutant driven lung cancer mouse model assessed as reduction in numbers of tumor foci at 20 mg/kg, po administered daily for 2 weeks by IHC staining based analysis; type: functional, organism-based
[4] = target: Mitogen-activated protein kinase 1 (Homo sapiens) (UniProt P28482); assay: Inhibition of ERK2 (unknown origin) assessed as remaining activity relative to control; values are per cent of control
Sequence of Mitogen-activated protein kinase 1 (Homo sapiens) (P28482 whole entry): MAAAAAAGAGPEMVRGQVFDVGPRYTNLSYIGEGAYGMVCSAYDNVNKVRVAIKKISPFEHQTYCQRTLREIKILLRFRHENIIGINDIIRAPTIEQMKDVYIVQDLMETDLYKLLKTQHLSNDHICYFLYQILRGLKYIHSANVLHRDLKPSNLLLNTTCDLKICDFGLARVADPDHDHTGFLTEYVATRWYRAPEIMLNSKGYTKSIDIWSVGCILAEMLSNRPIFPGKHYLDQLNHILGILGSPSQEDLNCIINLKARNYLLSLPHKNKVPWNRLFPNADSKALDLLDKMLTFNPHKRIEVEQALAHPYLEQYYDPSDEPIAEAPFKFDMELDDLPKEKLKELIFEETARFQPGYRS

[5] = Cmax in human MDA-MB-453 cells xenografted athymic NMRI-nu/nu female mouse at 20 mg/kg, po administered daily for 25 days by LC-MS-MS method; type: ADME, organism-based; settings: in vivo, time 25 day
NIH3T3 [6] = assay: Inhibition of colony formation in EGFR mutant R108K expressing mouse NIH3T3 cells assessed as number of colonies at 1 to 10000 nM incubated for 2 week by soft agar assay; type: functional, cell-based; settings: dose 1-10000 nM, time 2.0 weeks
Procedure, shortened: (§2)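 NIH-3T3 cells expressing wild-type or mutant EGFR suspended in top agar (DMEM, 10% calf serum, 0.4% agar) over 0.5% agar bottom layer; drug added to top layer; wild-type cells supplemented with 100 ng/ml EGF. Triplicate plating, 2-week incubation; colonies counted from 10 fields photographed at ×4; values normalized to untreated.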

[7] = target: MAP kinase-activated protein kinase 5 (Homo sapiens) (UniProt Q8IW41); assay: Inhibition of PRAK (unknown origin) assessed as remaining activity relative to control; values are per cent of control
Sequence of MAP kinase-activated protein kinase 5 (Homo sapiens) (Q8IW41 whole entry): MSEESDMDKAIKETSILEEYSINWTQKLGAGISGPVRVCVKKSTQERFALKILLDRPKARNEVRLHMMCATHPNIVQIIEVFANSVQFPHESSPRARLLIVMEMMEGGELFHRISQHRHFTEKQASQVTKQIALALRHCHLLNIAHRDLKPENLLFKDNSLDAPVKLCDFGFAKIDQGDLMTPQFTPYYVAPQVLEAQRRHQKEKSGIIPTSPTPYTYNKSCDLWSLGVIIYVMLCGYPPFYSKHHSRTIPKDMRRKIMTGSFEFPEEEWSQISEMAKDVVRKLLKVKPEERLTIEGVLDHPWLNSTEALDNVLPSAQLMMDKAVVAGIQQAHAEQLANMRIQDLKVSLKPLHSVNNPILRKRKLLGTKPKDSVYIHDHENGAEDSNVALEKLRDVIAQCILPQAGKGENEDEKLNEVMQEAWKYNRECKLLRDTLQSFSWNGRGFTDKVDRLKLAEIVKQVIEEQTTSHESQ

[8] = target: Mitogen-activated protein kinase 11 (Homo sapiens) (UniProt Q15759); assay: Inhibition of SAPK2b (unknown origin) assessed as remaining activity relative to control; values are per cent of control
Sequence of Mitogen-activated protein kinase 11 (Homo sapiens) (Q15759 whole entry): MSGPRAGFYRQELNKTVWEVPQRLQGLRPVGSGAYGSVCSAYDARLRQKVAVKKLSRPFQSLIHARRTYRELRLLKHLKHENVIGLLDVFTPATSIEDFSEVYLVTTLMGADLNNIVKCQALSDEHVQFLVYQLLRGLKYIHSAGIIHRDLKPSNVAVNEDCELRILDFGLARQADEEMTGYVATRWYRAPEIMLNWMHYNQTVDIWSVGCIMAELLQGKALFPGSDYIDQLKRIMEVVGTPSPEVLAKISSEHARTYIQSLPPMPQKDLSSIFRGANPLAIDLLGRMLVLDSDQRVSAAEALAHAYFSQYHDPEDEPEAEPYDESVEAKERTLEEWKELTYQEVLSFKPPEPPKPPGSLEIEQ

Homo sapiens = organism: Homo sapiens; assay: Inhibition of PI3K (unknown origin) assessed as remaining activity relative to control; values are per cent of control
[9] = target: Rho-associated protein kinase 2 (Homo sapiens) (UniProt O75116); assay: Inhibition of ROCK-II (unknown origin) assessed as remaining activity relative to control; values are per cent of control
Sequence of Rho-associated protein kinase 2 (Homo sapiens) (O75116 whole entry, looked up): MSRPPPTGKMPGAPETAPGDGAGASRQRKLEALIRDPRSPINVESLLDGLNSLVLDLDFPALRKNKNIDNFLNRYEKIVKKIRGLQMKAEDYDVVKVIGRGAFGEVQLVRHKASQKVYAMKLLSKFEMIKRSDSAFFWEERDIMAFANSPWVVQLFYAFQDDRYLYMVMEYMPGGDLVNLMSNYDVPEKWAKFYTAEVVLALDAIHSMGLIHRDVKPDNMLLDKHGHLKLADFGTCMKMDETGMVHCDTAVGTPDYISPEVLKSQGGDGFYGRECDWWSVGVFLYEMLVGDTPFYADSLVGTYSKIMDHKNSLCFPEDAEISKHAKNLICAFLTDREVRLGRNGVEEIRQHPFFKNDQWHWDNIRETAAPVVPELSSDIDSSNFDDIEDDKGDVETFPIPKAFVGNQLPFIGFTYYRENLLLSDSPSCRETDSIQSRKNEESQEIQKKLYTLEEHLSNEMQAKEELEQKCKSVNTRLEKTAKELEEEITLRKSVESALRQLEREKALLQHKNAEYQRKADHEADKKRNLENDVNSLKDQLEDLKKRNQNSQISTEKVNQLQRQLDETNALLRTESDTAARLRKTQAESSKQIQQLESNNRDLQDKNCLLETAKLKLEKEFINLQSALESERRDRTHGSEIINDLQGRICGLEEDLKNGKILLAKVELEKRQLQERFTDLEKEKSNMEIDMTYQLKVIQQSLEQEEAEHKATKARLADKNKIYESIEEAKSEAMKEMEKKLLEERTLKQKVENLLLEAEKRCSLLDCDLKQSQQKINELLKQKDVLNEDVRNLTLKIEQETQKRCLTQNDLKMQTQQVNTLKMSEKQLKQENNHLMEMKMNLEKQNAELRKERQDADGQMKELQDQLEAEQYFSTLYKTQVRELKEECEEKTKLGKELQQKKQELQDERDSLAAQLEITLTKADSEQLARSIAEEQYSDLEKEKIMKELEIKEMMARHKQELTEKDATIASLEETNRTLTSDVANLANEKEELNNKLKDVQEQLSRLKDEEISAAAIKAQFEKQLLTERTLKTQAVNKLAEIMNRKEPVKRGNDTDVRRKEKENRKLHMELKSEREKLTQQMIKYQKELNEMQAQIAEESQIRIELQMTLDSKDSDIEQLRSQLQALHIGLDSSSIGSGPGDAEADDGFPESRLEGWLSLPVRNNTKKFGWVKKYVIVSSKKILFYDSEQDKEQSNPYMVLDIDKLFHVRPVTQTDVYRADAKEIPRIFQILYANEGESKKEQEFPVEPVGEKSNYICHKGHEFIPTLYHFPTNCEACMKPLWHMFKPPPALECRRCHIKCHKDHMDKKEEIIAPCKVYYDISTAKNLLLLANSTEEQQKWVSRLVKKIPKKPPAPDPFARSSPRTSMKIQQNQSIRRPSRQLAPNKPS

Mus musculus [10] = assay: Antitumor activity against EGFR L858R/T790M mutant driven lung cancer mouse model assessed as histological change in lung structure at 20 mg/kg, po administered daily for 2 weeks in the presence of rapamycin by IHC staining based analysis; type: functional, organism-based
[11] = target: Dual specificity tyrosine-phosphorylation-regulated kinase 1A (Homo sapiens) (UniProt Q13627); assay: Inhibition of DYRK1a (unknown origin) assessed as remaining activity relative to control; values are per cent of control
Mus musculus [12] = assay: Antitumor activity against EGFR L858R/T790M mutant driven lung cancer mouse model assessed as increase in pigment-laden macrophages indicative of tissue damage and repair at 20 mg/kg, po administered daily for 2 weeks by IHC staining based analysis; type: functional, organism-based
[13] = target: cAMP-dependent protein kinase (PKA) (Homo sapiens) (UniProt P22694+P17612+P22612); assay: Inhibition of PKA (unknown origin) assessed as remaining activity relative to control; values are per cent of control
NIH3T3 [14] = assay: Inhibition of colony formation in EGFR exon 20 insertion mutant D770-771insNPG expressing mouse NIH3T3 cells assessed as number of colonies at 1 to 10000 nM incubated for 2 week by soft agar assay; type: functional, cell-based; settings: dose 1-10000 nM, time 2.0 weeks; procedure, shortened: as §2
Mus musculus [15] = assay: Antitumor activity against EGFR L858R/T790M mutant driven lung cancer mouse model assessed as reduction in tumor volume at 20 mg/kg, po administered daily for 4 weeks by MRI analysis relative to control; type: functional; set-up: scale not given: the % may be the effect or the level left
Procedure, shortened: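 Tet-op-L858R/T790M EGFR/CCSP-rtTA bitransgenic mice, kept on doxycycline diet about 6 weeks and throughout the study. Mice with tumors identified by MRI were gavaged once daily with 20 mg/kg in 0.5% methylcellulose–0.4% Tween 80. MRI repeated at 2 and 4 weeks; tumor volume reduction reported as mean ± s.d.; Student's t-test.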

Mus musculus [16] = assay: Antitumor activity against EGFR L858R/T790M mutant driven lung cancer mouse model assessed as increase in tissue space at 20 mg/kg, po administered daily for 2 weeks by IHC staining based analysis; type: functional, organism-based
[17] = AUC(0-24hrs) in human MDA-MB-453 cells xenografted athymic NMRI-nu/nu female mouse at 20 mg/kg, po administered daily for 25 days by LC-MS-MS method; type: ADME, organism-based; settings: in vivo, time 25 day
[18] = target: MAP kinase-activated protein kinase 2 (Homo sapiens) (UniProt P49137); assay: Inhibition of MAPKAP-K2 (unknown origin) assessed as remaining activity relative to control; values are per cent of control
Sequence of MAP kinase-activated protein kinase 2 (Homo sapiens) (P49137 whole entry, looked up): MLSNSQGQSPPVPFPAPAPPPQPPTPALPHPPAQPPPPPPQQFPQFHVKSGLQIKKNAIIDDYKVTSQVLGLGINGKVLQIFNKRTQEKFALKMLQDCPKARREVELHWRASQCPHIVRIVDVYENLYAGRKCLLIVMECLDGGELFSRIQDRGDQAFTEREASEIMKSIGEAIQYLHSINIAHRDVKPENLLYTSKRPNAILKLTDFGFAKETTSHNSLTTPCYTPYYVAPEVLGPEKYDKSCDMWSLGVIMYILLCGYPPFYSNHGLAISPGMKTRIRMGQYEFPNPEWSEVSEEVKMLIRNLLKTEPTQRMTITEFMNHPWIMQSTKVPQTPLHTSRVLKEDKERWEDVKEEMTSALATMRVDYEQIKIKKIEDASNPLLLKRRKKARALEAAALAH

[19] = target: Mitogen-activated protein kinase 8 (Homo sapiens) (UniProt P45983); assay: Inhibition of JNK1 (unknown origin) assessed as remaining activity relative to control; values are per cent of control
Sequence of Mitogen-activated protein kinase 8 (Homo sapiens) (P45983 whole entry): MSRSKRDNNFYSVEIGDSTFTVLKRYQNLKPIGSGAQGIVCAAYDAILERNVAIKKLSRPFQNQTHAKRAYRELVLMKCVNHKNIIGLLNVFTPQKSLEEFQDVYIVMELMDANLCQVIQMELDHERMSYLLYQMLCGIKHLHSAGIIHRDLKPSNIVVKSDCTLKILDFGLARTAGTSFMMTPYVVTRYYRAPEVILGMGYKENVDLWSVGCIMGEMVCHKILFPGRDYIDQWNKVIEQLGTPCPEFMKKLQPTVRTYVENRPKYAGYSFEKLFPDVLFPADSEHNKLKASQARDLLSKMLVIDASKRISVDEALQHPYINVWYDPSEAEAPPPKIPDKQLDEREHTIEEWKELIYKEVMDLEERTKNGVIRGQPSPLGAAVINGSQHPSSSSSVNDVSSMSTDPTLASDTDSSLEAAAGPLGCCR

[20] = AUC(0-24hrs) in human FaDu cells xenografted athymic NMRI-nu/nu female mouse at 20 mg/kg, po administered daily for 25 days by LC-MS-MS method; type: ADME, organism-based; settings: in vivo, time 25 day

CN(C)C/C=C/C(=O)Nc1cc2c(Nc3ccc(F)c(Cl)c3)ncnc2cc1O[C@H]1CCOC1 [AFATINIB]
T/C (FaDu): 1% | inhibition (A-431): Active | Cmax [1]: 667 nM | T/C (MDA-MB-453): 3% | residual activity [2]: 95% | Activity (Mus musculus [3]): Active | residual activity [4]: 88% | Cmax [5]: 83 nM | inhibition (NIH3T3 [6]): Active | residual activity [7]: 83% | residual activity [8]: 56% | residual activity (Homo sapiens): 109% | residual activity [9]: 91% | Activity (Mus musculus [10]): inactive | residual activity [11]: 40% | Activity (Mus musculus [12]): Active | residual activity [13]: 82% | inhibition (NIH3T3 [14]): Active | Activity (Mus musculus [15]): >50% | Activity (Mus musculus [16]): Active | AUC at 600 h [17]: 0.972 µM·h | residual activity [18]: 88% | residual activity [19]: 87% | AUC at 600 h [20]: 1.23 µM·h
